Legend:
Format in all cases: functional
Rattus norvegicus [1] = assay: Antisecretory activity in pylorus ligated rats at a 40 mg/kg dose administered intraperitoneally; settings: ip, route intraperitoneal
In short: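 Pylorus-ligated rats, six per compound and eight controls. Compound given intraperitoneally at 40 mg/kg at the time of ligation. Reduction in acid output measured over 4 h.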

Canis familiaris [2] = assay: Antisecretory activity in histamine stimulated dogs at 1 mg/kg dose administered intravenously; settings: Canis lupus familiaris, route intravenous
In short: (§1)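 Adult mongrel dogs with surgically prepared Heidenhain pouches, acid secretion stimulated with histamine. Compound given intravenously (0.1-5 mg/kg range). Acid output reduction is expressed relative to the nondrug-treated control value in the same animal, each dog serving as its own control. Unless noted otherwise, one dog per compound. ED50 is the iv dose reducing acid output to 50% of control.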

Canis familiaris [3] = assay: Antisecretory activity in histamine stimulated dogs at 5 mg/kg dose administered intravenously; settings: Canis lupus familiaris; route intravenous; in short: as §1
Canis familiaris [4] = assay: Antisecretory activity in histamine stimulated dogs at 4 mg/kg dose administered orally; settings: Canis lupus familiaris, route oral
In short: (§2)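 Heidenhain pouch mongrel dogs, histamine-stimulated acid secretion. Compound given orally at 2–8 mg/kg. Reduction in acid output is relative to the same animal's own nondrug control, since histamine response depends on pouch size. Usually a single dog per compound. Oral ED50 is the dose reducing acid output to 50% of control.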

Canis familiaris [5] = assay: Antisecretory activity in histamine stimulated dogs at 5 mg/kg dose administered orally; settings: Canis lupus familiaris; route oral; in short: as §2
Rattus norvegicus [6] = organism: Rattus norvegicus; assay: Cytoprotective activity in rats against the ethyl alcohol stimulated ulcers measured as effective dose
In short: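 Rats were dosed orally at 1–30 mg/kg, 30 min before an oral challenge of absolute ethanol. Ethanol-induced gastric lesions were scored 1 h later, and an effective dose was estimated.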

Canis familiaris [7] = assay: percentage inhibition of acid secretion in histamine stimulated dogs at a dose of 0.4 mg/kg; settings: Canis lupus familiaris
Canis familiaris [8] = assay: Antisecretory activity in histamine stimulated dogs at 2 mg/kg dose administered intravenously; settings: Canis lupus familiaris, route intravenous; in short: as §1
Canis familiaris [9] = assay: Antisecretory activity in histamine stimulated dogs at 2 mg/kg dose administered orally; settings: Canis lupus familiaris, route oral; in short: as §2
Canis familiaris [10] = assay: Antisecretory activity in histamine stimulated dogs at 8 mg/kg dose administered orally; settings: Canis lupus familiaris, route oral; in short: as §2
Canis familiaris [11] = assay: percentage inhibition of acid secretion in histamine stimulated dogs at a dose of 0.2 mg/kg; settings: Canis lupus familiaris
Canis familiaris [12] = assay: Antisecretory activity in histamine stimulated dogs following 5 mg/kg i.v. administration.; settings: Canis lupus familiaris, route intravenous; in short: as §1
Canis familiaris [13] = assay: Antisecretory activity in histamine stimulated dogs at 0.1 mg/kg dose administered intravenously; settings: Canis lupus familiaris, route intravenous; in short: as §1

Row | SMILES | inhibition in vivo at 40 mg/kg (Rattus norvegicus [1]) [%] | ED50 (Rattus norvegicus [6]) [mg/kg] | inhibition in vivo at 2 mg/kg (Canis familiaris [8]) [%] | inhibition in vivo at 8 mg/kg (Canis familiaris [10]) [%] | inhibition in vivo at 5 mg/kg (Canis familiaris [12]) [%] | further results
1 | COC(=O)Nc1c(C)nc2c(OCc3ccccc3)cccn12 | 0 |  |  |  |  | 
2 | Cc1nc2c(OCc3ccccc3)nccn2c1N | 79 | 5 | 65 | 70 |  | inhibition in vivo at 1 mg/kg (Canis familiaris [2]): 56%; ED50 (Canis familiaris [3]): 0.8 mg/kg; inhibition in vivo at 4 mg/kg (Canis familiaris [4]): 69%; ED50 (Canis familiaris [5]): 1.4 mg/kg; inhibition in vivo at 0.4 mg/kg (Canis familiaris [7]): 41%; inhibition in vivo at 2 mg/kg (Canis familiaris [9]): 63%; inhibition in vivo at 0.2 mg/kg (Canis familiaris [11]): 15%
3 | Cc1nc2c(OCc3ccccc3)cccn2c1NCc1ccccc1 | 48 | 2.5 |  |  | 0 | 
4 | Cc1nc2c(CCc3ccccc3)cccn2c1N | 47 | 9 | 71 | 52 |  | inhibition in vivo at 1 mg/kg (Canis familiaris [2]): 46%; inhibition in vivo at 4 mg/kg (Canis familiaris [4]): 41%; inhibition in vivo at 2 mg/kg (Canis familiaris [9]): 19%
5 | Cc1nc2c(Oc3ccccc3)cccn2c1N | 34 | 5 | 40 | 19 |  | 
6 | Cc1nc2c(OCc3ccccc3)cccn2c1NC(=O)OCc1ccccc1 | 8 |  | 82 |  |  | inhibition in vivo at 4 mg/kg (Canis familiaris [4]): 17%
7 | Cc1nc2c(COc3ccccc3)cccn2c1N | 27 | 6.6 |  | 39 | 34 | 
8 | CNC(=O)Nc1c(C)nc2c(OCc3ccccc3)cccn12 | 22 | 3.5 |  |  | 27 | 
9 | Cc1nc2c(OCc3cccs3)cccn2c1N | 70 | 5 | 77 | 86 |  | inhibition in vivo at 4 mg/kg (Canis familiaris [4]): 80%; inhibition in vivo at 0.1 mg/kg (Canis familiaris [13]): 12%; inhibition in vivo at 2 mg/kg (Canis familiaris [9]): 30%
10 | Cc1nc2c(OCc3ccc(Cl)cc3)cccn2c1N | 66 | 2.2 |  | 92 |  | inhibition in vivo at 1 mg/kg (Canis familiaris [2]): 74%; inhibition in vivo at 4 mg/kg (Canis familiaris [4]): 81%; inhibition in vivo at 2 mg/kg (Canis familiaris [9]): 32%
11 | Cc1nc2c(OCc3ccsc3)cccn2c1N | 52 | 8.4 | 82 | 88 |  | inhibition in vivo at 4 mg/kg (Canis familiaris [4]): 86%; inhibition in vivo at 2 mg/kg (Canis familiaris [9]): 29%
12 | CCNc1c(C)nc2c(OCc3ccccc3)cccn12 | 95 | 3.5 | 32 | 68 | 70 | 
13 | Cc1nc2c(CCc3ccccc3)cccn2c1O | 32 | 9.6 | 0 |  |  | 
14 | Cc1nc2c(OCCc3ccccc3)cccn2c1N | 56 | 5.2 | 39 | 39 |  | 
15 | CSc1c(C)nc2c(CCc3ccccc3)cccn12 | 28 | 8.5 |  |  | 0 | 
16 | Cc1nc2cc(CCc3ccccc3)ccn2c1N | 50 | 5.2 | 17 | 0 |  | 
17 | CC(=O)Nc1c(C)nc2c(OCc3ccccc3)cccn12 | 93 | 4.6 | 24 | 44 |  | 
18 | Cc1nc2c(OCc3ccccc3)cccn2c1CCN | 63 |  | 6 | 9 |  | 
19 | Cc1nc2c(OCc3ccccn3)cccn2c1N | 16 | 2.3 |  | 15 |  | 
20 | CC(C)c1nc2c(OCc3ccccc3)cccn2c1N | 0 | 2.7 | 24 | 0 |  | 
21 | Cc1nc2c(OCc3ccc(F)cc3)cccn2c1N | 95 | 4.8 | 95 | 93 |  | inhibition in vivo at 4 mg/kg (Canis familiaris [4]): 60%; inhibition in vivo at 2 mg/kg (Canis familiaris [9]): 55%
22 | Cc1nc2ccc(CCc3ccccc3)cn2c1N | 52 | 5.7 | 6 | 0 |  | 
23 | Cc1nc2c(NCc3ccccc3)cccn2c1N | 84 | 9.6 | 98 | 89 |  | 
24 | CCCCc1nc2c(OCc3ccccc3)cccn2c1N | 26 | 7.5 | 45 | 0 |  | 
25 | CC(C)(C)c1nc2c(OCc3ccccc3)cccn2c1N | 0 | 15 |  | 0 | 2 | 
26 | CCCN(CCC)c1c(C)nc2c(OCc3ccccc3)cccn12 | 60 | 8.4 |  |  | 0 | 

Row | SMILES | inhibition in vivo at 40 mg/kg (Rattus norvegicus [1]) [%] | ED50 (Rattus norvegicus [6]) [mg/kg] | inhibition in vivo at 2 mg/kg (Canis familiaris [8]) [%] | inhibition in vivo at 8 mg/kg (Canis familiaris [10]) [%] | inhibition in vivo at 5 mg/kg (Canis familiaris [12]) [%] | further results
27 | Cc1nc2c(OCc3ccccc3)ccc(C)n2c1C | 26 | 8 | 13 |  |  | 
28 | Cc1nc2c(OCc3ccccc3)cccn2c1/N=C/N(C)C | 64 | 9.8 | 12 | 0 |  | 
29 | Cc1nc2c(OCc3ccccc3)cccn2c1NC(C)C | 18 | 16 |  |  | 0 | 
30 | Cc1nc2c(SCc3ccccc3)cccn2c1N | 0 | 5.7 | 0 | 11 |  | 
31 | Cc1nc2c(OCc3ccccc3)cccn2c1CN | 46 |  |  | 9 | 49 | 
32 | Cc1nc2c(OCc3ccccc3)cccn2c1NC=O | 49 | 10 | 3 |  |  | 
33 | Cc1nc2c(CCc3ccccc3)nccn2c1N |  |  |  |  | 18 | 
34 | Cc1cc(OCc2ccccc2)c2nc(C)c(N)n2c1 | 65 | 2.3 | 46 | 50 |  | 
35 | CCNc1c(C)nc2c(OCc3ccccc3)nccn12 | 48 | 6 |  |  | 0 | 
36 | Cc1nc2c(OCc3ccccc3)cccn2c1N(C)C | 76 | 2.8 | 85 | 72 |  | 
37 | CCc1nc2c(OCc3ccccc3)cccn2c1N | 83 | 5.2 |  | 59 |  | inhibition in vivo at 1 mg/kg (Canis familiaris [2]): 72%
38 | CCNc1c(C)nc2c(CCc3ccccc3)cccn12 | 78 | 5.2 |  | 65 | 11 | 
39 | Cc1ccn2c(N)c(C)nc2c1OCc1ccccc1 | 60 | 13.5 |  | 64 |  | inhibition in vivo at 4 mg/kg (Canis familiaris [4]): 36%
40 | Cc1cc(OCc2ccccc2)c2nc(C)c(C)n2c1 | 86 | 8.2 | 45 | 71 |  | inhibition in vivo at 4 mg/kg (Canis familiaris [4]): 0%
41 | Cc1nc2n(c1CC#N)CCCC2OCc1ccccc1 (configuration not stated) | 44 |  |  |  | 0 | 
42 | Cc1ccn2c(C)c(C)nc2c1OCc1ccccc1 | 92 | 16 | 70 | 35 |  | 
43 | Cc1nc2c(OCc3ccccc3F)cccn2c1N | 93 | 6.6 | 93 | 93 |  | inhibition in vivo at 4 mg/kg (Canis familiaris [4]): 46%; inhibition in vivo at 2 mg/kg (Canis familiaris [9]): 20%
44 | COc1c(C)nc2c(OCc3ccccc3)cccn12 | 49 | 3.6 |  |  | 37 | 
45 | CCCNc1c(C)nc2c(OCc3ccccc3)cccn12 | 99 | 5.3 | 12 | 68 |  | 
46 | CNc1c(C)nc2c(OCc3ccccc3)cccn12 | 55 | 9.8 |  |  |  | 
47 | Cc1nc2c(OCc3ccccc3)ccc(C)n2c1CC#N.Cl |  | 8 |  |  | 0 | inhibition in vivo at 4 mg/kg (Canis familiaris [4]): 11%
48 | CC(=O)Nc1c(C)nc2c(CCc3ccccc3)cccn12 | 40 | 12 |  | 16 | 3 | 
49 | CCCc1nc2c(OCc3ccccc3)cccn2c1N | 31 |  | 45 | 0 |  | 
50 | Nc1cnc2c(OCc3ccccc3)cccn12 | 32 | 9.1 | 81 | 43 |  | inhibition in vivo at 1 mg/kg (Canis familiaris [2]): 49%
51 | Cc1nc2c(OCc3ccc(C(F)(F)F)cc3)cccn2c1N | 78 | 6.5 | 0 | 8 |  | 

Reference: ChEMBL document CHEMBL1123641, “Antiulcer agents. 2. Gastric antisecretory, cytoprotective, and metabolic properties of substituted imidazo[1,2-a]pyridines and analogues” (J Med Chem, 1987)
